Results taken from article PMC2574552 (Molecular pharmacology, 2008).
Like-named read-outs stand apart in the source and are kept apart here. Each block holds one compound with its values, some of them ahead of it.

Columns and labels:
[1] = molecular target: human mGluR4 (Homo sapiens, UniProt Q14833); experiment: human mGluR4/Gqi5/CHO calcium mobilization assay; type: cell-based; conditions: for Fold shift hmGluR4/Gqi5: leftward shift of glutamate concentration-response curve at 30 μM PAM
[2] = molecular target: rat mGluR4 (Rattus norvegicus, UniProt P31423); experiment: rat mGluR4/GIRK thallium flux assay; type: cell-based; conditions: for Fold shift rmGluR4/GIRK: leftward shift of glutamate concentration-response curve at 30 μM PAM; for % Max rmGluR4/GIRK: maximal potentiated EC20 response vs response to maximal glutamate alone
Chain of rat mGluR4 (P31423 33-912): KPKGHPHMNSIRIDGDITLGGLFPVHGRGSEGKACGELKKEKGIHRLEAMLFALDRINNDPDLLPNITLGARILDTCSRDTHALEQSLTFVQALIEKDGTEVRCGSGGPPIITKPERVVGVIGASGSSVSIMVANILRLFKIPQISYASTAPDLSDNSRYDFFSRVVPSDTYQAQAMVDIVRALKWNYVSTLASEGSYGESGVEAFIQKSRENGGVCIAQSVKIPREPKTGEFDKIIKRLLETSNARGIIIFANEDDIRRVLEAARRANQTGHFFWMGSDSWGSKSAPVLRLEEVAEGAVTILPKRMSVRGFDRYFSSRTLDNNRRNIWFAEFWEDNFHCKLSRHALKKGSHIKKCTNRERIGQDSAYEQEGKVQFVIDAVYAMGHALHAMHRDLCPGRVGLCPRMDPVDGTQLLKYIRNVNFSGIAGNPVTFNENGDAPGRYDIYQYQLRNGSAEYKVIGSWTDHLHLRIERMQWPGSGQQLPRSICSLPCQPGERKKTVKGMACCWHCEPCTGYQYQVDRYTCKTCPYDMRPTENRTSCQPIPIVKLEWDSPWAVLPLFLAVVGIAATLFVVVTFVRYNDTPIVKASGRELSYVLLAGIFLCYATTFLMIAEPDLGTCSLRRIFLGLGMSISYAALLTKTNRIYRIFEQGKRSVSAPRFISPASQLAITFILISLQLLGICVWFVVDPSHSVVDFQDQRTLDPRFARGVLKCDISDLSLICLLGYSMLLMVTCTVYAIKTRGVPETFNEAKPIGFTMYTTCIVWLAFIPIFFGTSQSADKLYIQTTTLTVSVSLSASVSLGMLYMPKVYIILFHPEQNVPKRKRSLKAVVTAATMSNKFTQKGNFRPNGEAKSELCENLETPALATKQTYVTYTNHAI

[3] = test system: 67 different targets including GPCRs, ion channels, and transporters; experiment: MDS-Pharma radioligand binding panel; conditions: MDS-Pharma Services; Supplemental Table 2
[4] = test system: NMDA receptor; type: cell-based, rat; conditions: n = 5
[5] = test system: haloperidol-induced catalepsy; experiment: reversal of haloperidol-induced catalepsy; type: in vivo; conditions: rat, icv
Summary of the method: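 Male Sprague-Dawley rats (225−255 g) carried third-ventricle cannulae. They received haloperidol 1.5 mg/kg i.p. in 0.2% lactic acid. At 2 h, cataleptic rats (staying on the bar 45−60 s; forepaw-removal latency timed) got icv either L-AP4 (100−1000 nmol/10 μl, artificial CSF), test compound (31 or 93 nmol/10 μl, aqueous vehicle pH 7.4) or vehicle. Rats were retested at 15, 30 and 60 min; 6 rats/group; Dunnett's test versus vehicle.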

[6] = test system: reserpine-induced akinesia; experiment: reversal of reserpine-induced akinesia; type: in vivo; conditions: rat, icv, reserpine 5 mg/kg s.c., 2 h pretreatment
[7] = solubility in dosing vehicle; type: physicochemical
[8] = molecular target: rat mGluR1 (Rattus norvegicus, UniProt P23385); experiment: rat mGluR1/BHK calcium fluorescence counterscreen; type: cell-based; conditions: 30 μM; glutamate EC20
Chain of rat mGluR1 (P23385 19-1199): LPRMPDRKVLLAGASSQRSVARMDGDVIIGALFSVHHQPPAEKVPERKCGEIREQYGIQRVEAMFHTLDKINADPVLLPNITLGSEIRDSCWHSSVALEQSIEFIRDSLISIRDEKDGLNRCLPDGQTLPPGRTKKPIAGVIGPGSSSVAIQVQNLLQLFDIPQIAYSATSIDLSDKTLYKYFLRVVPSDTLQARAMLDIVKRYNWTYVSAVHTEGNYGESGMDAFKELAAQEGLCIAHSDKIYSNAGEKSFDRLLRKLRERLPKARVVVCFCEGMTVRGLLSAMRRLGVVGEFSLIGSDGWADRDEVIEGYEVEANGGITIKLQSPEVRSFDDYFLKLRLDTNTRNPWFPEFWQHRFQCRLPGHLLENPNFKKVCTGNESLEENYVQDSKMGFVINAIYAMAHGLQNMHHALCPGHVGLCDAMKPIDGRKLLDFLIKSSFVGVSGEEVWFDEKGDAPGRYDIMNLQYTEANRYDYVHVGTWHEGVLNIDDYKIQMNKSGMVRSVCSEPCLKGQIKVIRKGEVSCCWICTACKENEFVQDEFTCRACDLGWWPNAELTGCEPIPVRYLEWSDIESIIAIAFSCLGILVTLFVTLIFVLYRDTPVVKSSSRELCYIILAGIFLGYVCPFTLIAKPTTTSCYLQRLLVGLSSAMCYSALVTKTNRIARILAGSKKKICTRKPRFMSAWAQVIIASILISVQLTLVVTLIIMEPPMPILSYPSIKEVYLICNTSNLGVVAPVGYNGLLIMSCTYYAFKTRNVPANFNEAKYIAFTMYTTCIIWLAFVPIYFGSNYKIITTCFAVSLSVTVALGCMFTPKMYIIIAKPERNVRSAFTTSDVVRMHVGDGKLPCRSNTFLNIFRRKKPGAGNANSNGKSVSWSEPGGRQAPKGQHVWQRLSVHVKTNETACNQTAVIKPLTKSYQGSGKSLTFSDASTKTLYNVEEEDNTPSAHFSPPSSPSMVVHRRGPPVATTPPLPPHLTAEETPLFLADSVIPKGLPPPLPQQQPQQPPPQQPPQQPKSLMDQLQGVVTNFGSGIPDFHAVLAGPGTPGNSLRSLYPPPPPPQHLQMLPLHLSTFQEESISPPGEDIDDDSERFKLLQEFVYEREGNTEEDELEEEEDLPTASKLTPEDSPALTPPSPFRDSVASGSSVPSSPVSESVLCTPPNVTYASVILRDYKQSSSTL
Summary of the method: (§1)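 Cells were plated on poly-D-lysine plates in DMEM with 10% dialysed FBS, 20 mM HEPES and 1 mM pyruvate: mGluR1/BHK at 15,000 cells/well, mGluR5/HEK at 20,000 cells/well. They were loaded with 1 μM Fluo-4 AM for 45 min at 37°C in HBSS with 20 mM HEPES and 2.5 mM probenecid. […] Peak fluorescence was taken against control and normalised to no-compound response.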

[9] = molecular target: human mGluR2 (Homo sapiens, UniProt Q14416); experiment: human mGluR2 GTPγS binding assay; type: biochemical; conditions: 30 μM; glutamate EC20
Chain of human mGluR2 (Q14416 19-872): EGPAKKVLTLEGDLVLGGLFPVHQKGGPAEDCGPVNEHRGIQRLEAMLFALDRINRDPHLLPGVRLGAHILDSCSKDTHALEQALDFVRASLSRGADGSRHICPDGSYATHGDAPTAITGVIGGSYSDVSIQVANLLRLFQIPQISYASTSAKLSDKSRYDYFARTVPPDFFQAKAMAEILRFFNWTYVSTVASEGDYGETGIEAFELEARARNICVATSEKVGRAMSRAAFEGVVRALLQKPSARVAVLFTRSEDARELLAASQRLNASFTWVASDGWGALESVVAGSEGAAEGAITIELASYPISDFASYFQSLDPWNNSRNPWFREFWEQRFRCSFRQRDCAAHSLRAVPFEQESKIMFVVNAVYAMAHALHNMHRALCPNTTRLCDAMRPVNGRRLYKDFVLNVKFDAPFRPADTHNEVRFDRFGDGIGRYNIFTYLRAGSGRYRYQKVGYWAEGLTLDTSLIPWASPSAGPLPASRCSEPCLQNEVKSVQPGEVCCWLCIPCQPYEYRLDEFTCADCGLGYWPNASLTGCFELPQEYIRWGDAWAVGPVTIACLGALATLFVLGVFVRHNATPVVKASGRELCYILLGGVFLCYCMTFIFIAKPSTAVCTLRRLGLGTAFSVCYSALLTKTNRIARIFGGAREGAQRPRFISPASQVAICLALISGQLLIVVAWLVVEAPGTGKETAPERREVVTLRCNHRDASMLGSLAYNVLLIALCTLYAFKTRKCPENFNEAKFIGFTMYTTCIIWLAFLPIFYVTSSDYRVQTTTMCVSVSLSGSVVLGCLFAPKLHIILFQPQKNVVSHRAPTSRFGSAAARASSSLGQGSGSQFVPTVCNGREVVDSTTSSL
Summary of the method: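 Nonspecific binding: 10 μM unlabelled GTPγS. Mixes shaken 60 min at room temperature, filtered, washed three times and counted by scintillation. Normalised to no-compound response; mean ± S.E.M.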

[10] = molecular target: rat mGluR5 (Rattus norvegicus, UniProt P31424); experiment: rat mGluR5/HEK calcium fluorescence counterscreen; type: cell-based; conditions: 30 μM; glutamate EC20
Chain of rat mGluR5 (P31424 21-1203): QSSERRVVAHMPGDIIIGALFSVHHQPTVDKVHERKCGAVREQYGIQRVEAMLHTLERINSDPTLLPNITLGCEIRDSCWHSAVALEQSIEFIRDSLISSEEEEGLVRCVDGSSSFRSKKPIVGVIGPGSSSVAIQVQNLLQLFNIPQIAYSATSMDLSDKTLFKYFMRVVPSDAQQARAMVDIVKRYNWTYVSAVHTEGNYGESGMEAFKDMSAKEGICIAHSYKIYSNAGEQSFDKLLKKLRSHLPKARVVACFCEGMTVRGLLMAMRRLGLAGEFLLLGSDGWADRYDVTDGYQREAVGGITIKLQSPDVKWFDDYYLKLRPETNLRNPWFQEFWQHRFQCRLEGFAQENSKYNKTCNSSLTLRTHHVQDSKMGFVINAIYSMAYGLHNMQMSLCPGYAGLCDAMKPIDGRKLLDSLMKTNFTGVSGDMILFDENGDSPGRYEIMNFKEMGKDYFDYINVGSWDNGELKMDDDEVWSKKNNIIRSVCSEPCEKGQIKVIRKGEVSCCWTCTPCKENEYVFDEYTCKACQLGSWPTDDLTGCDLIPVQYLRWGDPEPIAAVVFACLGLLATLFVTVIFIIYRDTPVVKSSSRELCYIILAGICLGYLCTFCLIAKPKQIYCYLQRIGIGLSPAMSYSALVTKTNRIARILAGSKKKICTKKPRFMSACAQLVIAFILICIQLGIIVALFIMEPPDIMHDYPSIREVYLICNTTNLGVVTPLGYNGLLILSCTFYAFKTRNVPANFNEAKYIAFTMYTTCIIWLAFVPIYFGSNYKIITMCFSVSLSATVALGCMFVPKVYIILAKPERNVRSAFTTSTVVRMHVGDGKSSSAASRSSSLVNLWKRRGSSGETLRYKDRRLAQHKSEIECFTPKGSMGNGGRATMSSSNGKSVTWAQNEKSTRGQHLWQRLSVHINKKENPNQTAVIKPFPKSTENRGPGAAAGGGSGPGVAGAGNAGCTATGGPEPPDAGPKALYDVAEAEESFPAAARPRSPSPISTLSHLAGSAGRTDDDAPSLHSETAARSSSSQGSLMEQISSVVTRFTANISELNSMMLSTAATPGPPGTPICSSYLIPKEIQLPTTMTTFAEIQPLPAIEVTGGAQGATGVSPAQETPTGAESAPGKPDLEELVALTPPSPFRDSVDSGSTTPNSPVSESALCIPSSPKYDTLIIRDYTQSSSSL
Summary of the method: as §1

[11] = molecular target: rat mGluR7 (Rattus norvegicus, UniProt P35400); experiment: rat mGluR7/GIRK thallium flux assay; type: cell-based; conditions: 30 μM; L-AP4 EC20
Summary of the method: (§2)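 GIRK-coexpressing cells were plated at 15,000/well on poly-D-lysine and grown overnight at 37°C, 5% CO2. They were loaded with 1.7 μM BTC-AM for 1 h at room temperature, then buffer was exchanged. […] Fluorescence was read at 470/540 nm, at 1 Hz for 2 min after agonist. Normalised to no-compound response; mean ± S.E.M.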

[12] = molecular target: rat mGluR8 (Rattus norvegicus, UniProt P70579); experiment: rat mGluR8/GIRK thallium flux assay; type: cell-based; conditions: 30 μM; glutamate EC20
Summary of the method: as §2

[13] = test system: mGluR4; conditions: read-out: potency at mGluR4 in vitro; ref Marino et al., 2003; cited from earlier work

Chain of human mGluR4 (Q14833 33-912): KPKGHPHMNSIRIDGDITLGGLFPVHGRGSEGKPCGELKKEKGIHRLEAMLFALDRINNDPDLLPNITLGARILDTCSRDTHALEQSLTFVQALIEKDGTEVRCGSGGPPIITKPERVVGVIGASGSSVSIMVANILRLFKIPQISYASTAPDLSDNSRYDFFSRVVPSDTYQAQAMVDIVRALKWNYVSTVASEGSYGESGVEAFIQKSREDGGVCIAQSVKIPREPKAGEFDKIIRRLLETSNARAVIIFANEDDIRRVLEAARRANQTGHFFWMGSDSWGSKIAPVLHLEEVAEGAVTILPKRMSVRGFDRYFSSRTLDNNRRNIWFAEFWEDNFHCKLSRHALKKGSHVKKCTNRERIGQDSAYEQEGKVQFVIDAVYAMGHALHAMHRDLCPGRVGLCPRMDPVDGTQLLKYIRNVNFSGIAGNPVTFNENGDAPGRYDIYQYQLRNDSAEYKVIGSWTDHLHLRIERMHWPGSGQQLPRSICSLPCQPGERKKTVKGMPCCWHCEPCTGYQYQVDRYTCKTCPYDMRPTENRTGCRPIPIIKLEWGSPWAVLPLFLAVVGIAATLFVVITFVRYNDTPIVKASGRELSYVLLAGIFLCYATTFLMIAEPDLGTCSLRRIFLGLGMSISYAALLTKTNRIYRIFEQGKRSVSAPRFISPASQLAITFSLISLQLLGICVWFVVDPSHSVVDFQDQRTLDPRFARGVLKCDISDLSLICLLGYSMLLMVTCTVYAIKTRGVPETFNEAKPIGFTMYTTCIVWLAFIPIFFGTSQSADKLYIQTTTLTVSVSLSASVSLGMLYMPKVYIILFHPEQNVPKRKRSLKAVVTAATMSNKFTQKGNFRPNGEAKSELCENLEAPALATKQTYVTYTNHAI

Compound: O=C(Nc1cc(Cl)cc(Cl)c1)[C@H]1CCCC[C@H]1C(=O)O (racemic) [VU0155041, (±)-cis-2-(3,5-Dicholorphenylcarbamoyl)cyclohexanecarboxylic acid]
Fold shift hmGluR4/Gqi5 [1]: 6.4±0.7 fold
Fold shift rmGluR4/GIRK [2]: 4.7±0.4 fold
EC50 ([2]; read-out: potency at rat mGluR4 (GIRK assay), potentiation of EC20 glutamate): 693 ± 140 nM
effect on radioligand binding at 67 targets [3]: no effect on binding at any target examined
amplitude of NMDA receptor currents ([4]; 10 μM, p > 0.3): 106.3 ± 5.8 % of control
haloperidol-induced catalepsy ([5]; doses of 31 and 92 nmol, effects still present 30 min after infusion): significantly decrease
reversal of reserpine-induced akinesia ([6]; 316 nmol): significant reversal of akinesia
solubility in vehicle [7]: soluble in an aqueous vehicle

EC50 [2]: 9200 ± 1200 nM
Compound: N[C@@H](CCC(=O)O)C(=O)O [glutamate, L-glutamate, reference compound]

Compound: N[C@@H](CCP(=O)(O)O)C(=O)O [L-AP4, L-(+)-2-amino-4-phosphonobutryic acid, reference compound]
haloperidol-induced catalepsy ([5]; 100−1000 nmol, dose-dependent, haloperidol 1.5 mg/kg i.p.): significantly decreased
reversal of reserpine-induced akinesia ([6]; 300 and 1000 nmol): significant reversals of akinesia

Compound: O=C(O)C1CCCCC1C(=O)Nc1cc(Cl)cc(Cl)c1 [(1R, 2S)]
potency and efficacy of single cis-enantiomers ([1]; mGluR4, assay not specified, data not shown): equal potency and efficacy

Fold shift hmGluR4/Gqi5 [1]: 3.0±0.3 fold
Fold shift rmGluR4/GIRK [2]: 2.5±0.5 fold
Compound: O=C(O)[C@@H]1CCCC[C@H]1C(=O)Nc1cc(Cl)cc(Cl)c1 (racemic) [VU0155040, (±)-trans-2-(3,5-Dichlorophenylcarbamoyl)cyclohexanecarboxylic acid]

Compound: O=C(O)C1CCCCC1C(=O)Nc1cc(Cl)cc(Cl)c1 (centres unmarked) [Compound 2h, 2-(3,5-Dichlorophenylcarbamoyl)cyclohexanecarboxylic acid]
EC50 [1]: 750 ± 200 nM
response to compound alone in calcium assay ([1]; 10 μM, absence of glutamate, trace from original HTS): small calcium response
Fold shift hmGluR4/Gqi5 [1]: 6.5±1.0 fold
improved potency compared to PHCCC ([1]; mGluR4 PAM potency relative to PHCCC): approximately 8 fold
% Max hmGluR4/Gqi5 ([1]; maximal potentiated EC20 response vs response to maximal glutamate alone): 120.0±6.7%
EC50 [2]: 560 ± 100 nM
Fold shift rmGluR4/GIRK [2]: 7.7±0.6 fold
% Max rmGluR4/GIRK [2]: 107.6±6.3%
potentiation of EC20 agonist response, mGluR1 [8]: did not potentiate
potentiation of EC20 agonist response, mGluR2 [9]: did not potentiate
potentiation of EC20 agonist response, mGluR5 [10]: did not potentiate
potentiation of EC20 agonist response, mGluR7 [11]: did not potentiate
potentiation of EC20 agonist response, mGluR8 [12]: did not potentiate

Compound: N-Phenyl-7-(hydroxyimino)cyclopropa[b]chromen-1a-carboxamide [PHCCC, reference compound]
maximal agonist response, percent of the maximal glutamate response ([2]; compound alone, no glutamate, observed at 30 μM): −2.3±2.0%
% Max rmGluR4/GIRK [2]: 120.3±4.4%
solubility in vehicle ([7]; vehicle for icv administration): only soluble in vehicles containing high concentrations of DMSO or other relatively toxic vehicles
EC50 [13]: ~4000 nM

Compound: C[C@@H](CN1CCC(Cc2ccccc2)CC1)[C@@H](O)c1ccc(O)cc1 [Ro25−6981, (αR,βS)-α-(4-hydroxyphenyl)-β-methyl-4-(phenylmethyl)-1-piperidinepropanol, reference compound]
peak amplitude of NMDAR currents ([4]; 1 μM, p < 0.003): 53.1 ± 8.5 % of control
